{"data": "Assay results collected from several papers", "target": "MAP/microtubule affinity-regulating kinase 4 (MARK4, Homo sapiens, UniProt Q96L34)", "One construct used (Q96L34 1-752)": "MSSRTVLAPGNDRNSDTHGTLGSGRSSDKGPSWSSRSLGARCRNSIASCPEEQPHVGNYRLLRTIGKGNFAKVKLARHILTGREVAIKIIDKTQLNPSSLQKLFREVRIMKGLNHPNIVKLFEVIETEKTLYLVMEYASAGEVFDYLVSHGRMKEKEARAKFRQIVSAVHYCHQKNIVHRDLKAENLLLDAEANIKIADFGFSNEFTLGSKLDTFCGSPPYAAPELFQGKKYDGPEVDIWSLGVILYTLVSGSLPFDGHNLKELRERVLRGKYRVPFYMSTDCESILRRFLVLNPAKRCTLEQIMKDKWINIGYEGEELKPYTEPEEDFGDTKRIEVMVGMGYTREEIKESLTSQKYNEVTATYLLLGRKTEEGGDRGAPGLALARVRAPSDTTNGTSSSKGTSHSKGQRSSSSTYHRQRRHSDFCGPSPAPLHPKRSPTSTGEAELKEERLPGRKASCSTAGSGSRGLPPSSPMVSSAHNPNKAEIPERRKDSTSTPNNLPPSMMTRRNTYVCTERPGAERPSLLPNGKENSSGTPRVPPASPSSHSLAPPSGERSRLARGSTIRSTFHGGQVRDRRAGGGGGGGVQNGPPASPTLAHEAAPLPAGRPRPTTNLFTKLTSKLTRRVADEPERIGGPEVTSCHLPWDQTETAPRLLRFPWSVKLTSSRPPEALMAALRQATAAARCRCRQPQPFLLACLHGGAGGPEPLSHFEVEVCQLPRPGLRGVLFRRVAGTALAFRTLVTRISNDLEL", "note": "Protocols differ between the studies behind these lines."}
{"read-out": "cell-free assay", "concentration": "0.5 µM", "quantity": "remaining signal", "result": "94.2%", "Compound": "COc1cc2ncnc(Nc3ccc(F)c(Cl)c3)c2cc1OCCCN1CCOCC1"}
{"read-out": "enzyme activity", "mode": "inhibitor", "method": "radiometric", "concentration": "10 µM", "quantity": "remaining activity", "result": "83%", "Compound": "COc1cc(Nc2cnc(C#N)c(O[C@H](C)CN(C)C)n2)ncc1-c1cnn(C)c1"}
{"read-out": "enzyme activity", "mode": "inhibitor", "method": "radiometric", "concentration": "1 µM", "quantity": "remaining activity", "result": "98%", "Compound": "NS(=O)(=O)c1ccc(CNc2ccnc(Nc3cccc(CN4CCOCC4)c3)n2)cc1"}
{"read-out": "enzyme activity", "mode": "inhibitor", "method": "radiometric", "concentration": "5 µM", "quantity": "activity vs control", "result": "93%", "Compound": "FC(F)(F)Oc1cccc(-c2cnc3ccc(-c4ccncc4)nn23)c1"}
{"read-out": "enzyme activity", "mode": "inhibitor", "method": "radiometric", "concentration": "1 µM", "quantity": "remaining activity", "result": "27%", "Compound": "Cc1nn(CC(F)(F)F)cc1Nc1ncc(Br)c(NCCCNC(=O)C2CCC2)n1"}
{"read-out": "cell-free assay", "method": "competition with immobilised ligand", "concentration": "1 µM", "quantity": "remaining binding", "result": "100%", "Compound": "C[C@@H](c1cccc(C#N)c1)n1cc(Cl)cc(C(N)=O)c1=N"}
{"read-out": "cell-free assay", "mode": "inhibitor", "concentration": "20 µM", "quantity": "remaining signal", "result": "51%", "Compound": "Nc1ncnc2occ(-c3ccc(NC(=O)Nc4cc(C(F)(F)F)ccc4F)cc3)c12"}
{"read-out": "cell-free assay", "method": "competition with immobilised ligand", "concentration": "1 µM", "quantity": "remaining binding", "result": "76%", "Compound": "CO[C@@H](C)c1c(Nc2ccc([C@H](N(C)C(=O)C3CCS(=O)(=O)CC3)C(F)(F)F)cc2)cnc2cc(Cl)nn12"}
{"read-out": "enzyme activity", "mode": "inhibitor", "method": "radiometric", "concentration": "1 µM", "quantity": "remaining activity", "result": "5%", "Compound": "O=C(NCCCNc1nc(Nc2cccc(CN3CCOCC3)c2)ncc1C1CC1)C1CCC1"}
{"read-out": "enzyme activity", "mode": "inhibitor", "concentration": "1 µM", "quantity": "inhibition", "result": "-1%", "Compound": "COc1cc2ncnc(Nc3ccc(Oc4ccccc4)c(C)c3C)c2cc1OC"}
{"read-out": "cell-free assay", "method": "competition with immobilised ligand", "concentration": "1 µM", "quantity": "remaining binding", "result": "100%", "Compound": "CCS(=O)(=O)c1cc2cc(C[C@@](O)(CC(C)(C)c3ccc(F)cc3C(N)=O)C(F)(F)F)[nH]c2cn1"}
{"read-out": "cell-free assay", "concentration": "0.5 µM", "quantity": "remaining signal", "result": "78.4%", "Compound": "O=C1Nc2ccc(Cl)cc2C1=Cc1cc(Cl)c(O)c(Cl)c1"}
{"read-out": "cell-free assay", "method": "competition with immobilised ligand", "concentration": "1 µM", "quantity": "remaining binding", "result": "100%", "Compound": "CCCOc1ccc([C@@H]2[C@@H](C(=O)O)[C@H](c3ccc4c(c3)OCO4)CN2CC(=O)Nc2c(CC)cccc2CC)cc1"}
{"read-out": "enzyme activity", "mode": "inhibitor", "method": "radiometric", "concentration": "1 µM", "quantity": "remaining activity", "result": "89%", "Compound": "NS(=O)(=O)c1ccc(CNc2nc(Nc3cccc(NC(=O)N4CCCC4)c3)ncc2C2CC2)cc1"}
{"read-out": "cell-free assay", "method": "competition with immobilised ligand", "concentration": "1 µM", "quantity": "remaining binding", "result": "76%", "Compound": "O=C(Nc1cccnn1)N1CCC(=Cc2cccc(Oc3ccc(C(F)(F)F)cn3)c2)CC1"}
{"read-out": "cell-free assay", "concentration": "0.5 µM", "quantity": "remaining signal", "result": "60.6%", "Compound": "COc1cc(Nc2c(C#N)cnc3cc(OCCCN4CCN(C)CC4)c(OC)cc23)c(Cl)cc1Cl"}
{"read-out": "cell-free assay", "method": "competition with immobilised ligand", "concentration": "1 µM", "quantity": "remaining binding", "result": "92%", "Compound": "COc1ccc2c(c1)O[C@@H](c1ccc(OC)c(OC)c1)C[C@H]2NC(=O)C1(c2ccc3c(c2)OC(F)(F)O3)CC1"}
{"read-out": "enzyme activity", "mode": "inhibitor", "method": "radiometric", "concentration": "1 µM", "quantity": "remaining activity", "result": "7%", "Compound": "O=C(NCCCNc1nc(Nc2cccc(NC(=O)N3CCCC3)c2)ncc1C1CC1)C1CCC1"}
{"read-out": "binding", "concentration": "1 µM", "quantity": "remaining binding", "result": "100%", "Compound": "C[C@H]1CCN(c2nccc(-c3cnn4ncccc34)n2)C1"}
{"read-out": "enzyme activity", "mode": "inhibitor", "method": "radiometric", "concentration": "1 µM", "quantity": "remaining activity", "result": "4%", "Compound": "c1cc(CN2CCOCC2)cc(Nc2ncc(C3CC3)c(NCCc3c[nH]cn3)n2)c1"}
{"read-out": "enzyme activity", "mode": "inhibitor", "concentration": "1 µM", "quantity": "activity vs control", "result": "74%", "Compound": "COc1cc(/C=C/C(=O)CC(=O)/C=C/c2ccc(O)c(OC)c2)ccc1O"}
{"read-out": "enzyme activity", "mode": "inhibitor", "concentration": "1 µM", "quantity": "inhibition", "result": "< 20%", "Compound": "CCCS(=O)(=O)Nc1ccc(F)c(C(=O)c2c[nH]c3ncc(-c4ccc(Cl)cc4)cc23)c1F"}
{"read-out": "enzyme activity", "mode": "inhibitor", "concentration": "0.1 µM", "quantity": "inhibition", "result": "-2.4%", "Compound": "CC/C(=N\\NC(=O)NCc1cccc(O)c1)c1ccc(O)c(C)c1O"}
{"read-out": "cell-free assay", "method": "competition with immobilised ligand", "concentration": "1 µM", "quantity": "remaining binding", "result": "100%", "Compound": "CC(=O)N1CCC(c2ccc(C(=O)NC(=N)N)cc2C(F)(F)F)CC1"}
{"read-out": "enzyme activity", "mode": "inhibitor", "method": "radiometric", "concentration": "1 µM", "quantity": "remaining activity", "result": "85%", "Compound": "O=C(NCCCNc1ccnc(Nc2cccc(NC(=O)N3CCCC3)c2)n1)C1CCC1"}
